Data as given in article PMC3594046 (Bioorganic & medicinal chemistry letters, 2013).

Legend:
[1] = target: T1, TRβ-LBD / SRC2-2 peptide interaction (Homo sapiens, UniProt P10828); experiment: Fluorescence polarization; format: binding
T1 sequence (P10828 217-461 limits assumed): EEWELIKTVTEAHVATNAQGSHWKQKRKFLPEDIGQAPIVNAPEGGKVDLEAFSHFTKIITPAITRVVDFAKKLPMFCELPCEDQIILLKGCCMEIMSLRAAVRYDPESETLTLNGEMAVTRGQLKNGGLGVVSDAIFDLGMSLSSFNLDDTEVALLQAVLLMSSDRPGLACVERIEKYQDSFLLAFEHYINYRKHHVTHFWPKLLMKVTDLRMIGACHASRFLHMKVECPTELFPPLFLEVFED
Summary of the method: (§1)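 Fluorescence polarization competition assays: TRβ-LBD with Texas Red-labelled SRC2-2 peptide, and VDR with SRC2-3 peptide. Test compounds were 3-fold serially diluted in DMSO from a 10,000 μM top concentration and pin-transferred into the assay solutions. Each run was in triplicate and repeated twice, giving 6 replicates. EC50 is reported as the mean with standard deviation.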

[2] = target: T2, TRα / SRC2-2 interaction (Homo sapiens, UniProt P10827); experiment: FP competition assay, TRα-coactivator; format: binding; conditions: in words
T2 sequence (P10827 1-410 isoform P10827-2): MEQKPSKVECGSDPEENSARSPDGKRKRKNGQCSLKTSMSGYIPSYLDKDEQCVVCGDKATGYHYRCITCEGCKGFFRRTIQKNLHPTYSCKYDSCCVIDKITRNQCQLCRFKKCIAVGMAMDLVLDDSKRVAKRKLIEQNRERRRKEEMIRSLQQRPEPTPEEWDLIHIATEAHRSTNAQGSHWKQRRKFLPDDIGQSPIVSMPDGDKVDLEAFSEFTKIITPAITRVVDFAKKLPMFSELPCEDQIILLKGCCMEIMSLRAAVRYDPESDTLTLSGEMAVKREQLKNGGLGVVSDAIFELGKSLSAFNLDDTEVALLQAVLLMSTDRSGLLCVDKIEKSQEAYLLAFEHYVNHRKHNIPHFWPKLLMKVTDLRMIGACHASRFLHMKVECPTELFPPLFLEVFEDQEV

[3] = test system: PEPCK gene transcription (TR-responsive) in HepG2 cells; experiment: RT-PCR of T3-induced PEPCK transcription in HepG2 cells; format: cell-based; conditions: HepG2, co-treated with T3 (100 nM) and compound (1 μM and 100 nM), 24 h
Summary of the method: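 HepG2 cells were co-treated for 24 h with T3 (100 nM) and test compound at 1 μM or 100 nM. Controls were a T3 ligand antagonist and a known coactivator antagonist. mRNA was isolated and converted to cDNA, and diluted cDNA was used for real-time PCR of PEPCK. Fold induction was calculated by the ΔΔCt method, with two independent experiments in triplicate and standard errors.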

[4] = target: T3, vitamin D receptor (VDR) / SRC2-3 interaction (Homo sapiens, UniProt P11473); experiment: FP competition assay, VDR-SRC2-3 interaction; format: binding
T3 sequence (P11473 1-427): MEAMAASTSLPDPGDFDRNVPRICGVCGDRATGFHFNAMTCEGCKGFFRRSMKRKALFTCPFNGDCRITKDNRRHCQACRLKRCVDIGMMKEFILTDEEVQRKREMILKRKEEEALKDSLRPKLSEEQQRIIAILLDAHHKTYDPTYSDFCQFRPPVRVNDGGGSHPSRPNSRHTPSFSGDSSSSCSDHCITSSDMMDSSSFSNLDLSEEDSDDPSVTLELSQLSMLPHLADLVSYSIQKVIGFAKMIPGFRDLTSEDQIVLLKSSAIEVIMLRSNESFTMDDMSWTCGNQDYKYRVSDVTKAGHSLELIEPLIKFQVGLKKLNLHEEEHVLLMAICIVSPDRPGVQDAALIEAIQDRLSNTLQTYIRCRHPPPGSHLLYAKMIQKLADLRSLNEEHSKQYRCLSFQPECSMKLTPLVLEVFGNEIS
Summary of the method: as §1

Compound	EC50 [1] [µM]	further results
CS(=O)(=O)c1ccc(C(=O)NCC(=O)NC23CC4CC(CC(C4)C2)C3)cc1[N+](=O)[O-] [3{1,1}]	16	–
CCCN(C(=O)CNC(=O)c1ccc(S(C)(=O)=O)c([N+](=O)[O-])c1)c1ccccc1 [3{1,12}]	6.6	–
CS(=O)(=O)c1ccc(C(=O)NCC(=O)N(Cc2ccccc2)c2ccccc2)cc1[N+](=O)[O-] [3{1,13}]	–	TRα-COA antagonism compared with TRβ [2]: slightly more potency against TRα
CN(C(=O)CNC(=O)c1ccc(S(C)(=O)=O)c([N+](=O)[O-])c1)c1ccccc1 [3{1, 11}]	5.8	–
CS(=O)(=O)c1ccc(C(=O)NCCCC(=O)NC23CC4CC(CC(C4)C2)C3)cc1[N+](=O)[O-] [3{3,1}]	11	–
CS(=O)(=O)c1ccc(C(=O)NCCCC(=O)N2CCN(c3ccc(C(F)(F)F)cc3)CC2)cc1[N+](=O)[O-] [3{3,24}]	–	Activity against TR-SRC interaction ([1]; FP assay, in words): inactive; EC50 [4]: 7 µM
CN(CC(=O)NC12CC3CC(CC(C3)C1)C2)C(=O)c1ccc(S(C)(=O)=O)c([N+](=O)[O-])c1 [3{4,1}]	> 60	–
CN(CC(=O)N(Cc1ccccc1)Cc1ccccc1)C(=O)c1ccc(S(C)(=O)=O)c([N+](=O)[O-])c1 [{4, 18}]	> 60	–

Further lines, with some results ahead:

EC50 [1] [µM]	Compound	further results
3.6	CS(=O)(=O)c1ccc(C(=O)NCC(=O)N(Cc2ccccc2)Cc2ccccc2)cc1[N+](=O)[O-] [3{1,18}]	TRα-COA antagonism compared with TRβ [2]: slightly more potency against TRα; Transcription of the PEPCK gene [3]: inhibited by the MSNBA 3{1,18} in dose-dependent manner
> 60	CCCN(C(=O)CN(C)C(=O)c1ccc(S(C)(=O)=O)c([N+](=O)[O-])c1)c1ccccc1 [{4,12}]	–
